Measurements from publication PMC6045484 (ACS Omega, 2018).
Values after ≈ are worked out from the molar mass of the structure shown. “Also recorded” adds a separate entry of the source.

How the values were obtained:
P. falciparum (D6) = test: in vitro antimalarial activity, plasmodial LDH; format: cell-based, Plasmodium falciparum; details: Plasmodium falciparum, D6, 72 h, read-out: P. falciparum (D6) IC50
[1] = tested on: SK-MEL, KB, BT-549, SK-OV-3, VERO and LLC-PK1 cells; test: cytotoxicity, neutral red uptake assay; format: cell-based, mammalian; details: highest test concentration 4760 ng/mL
Procedure, shortened: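 Cells seeded at 25 000/well and allowed 24 h to reach confluence. Test compound was then added and incubated 48 h. Viable cells were counted by a modified neutral red uptake method. The panel was four human cancer lines and two noncancerous mammalian kidney lines. Doxorubicin served as positive control and DMSO as negative control.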

MRSA (ATCC33591) = test: in vitro antibacterial activity; format: cell-based, methicillin-resistant Staphylococcus aureus; details: Staphylococcus aureus, ATCC33591|MRSA, read-out: MIC, MRSA
Procedure, shortened: (§1)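 Test compound serially diluted in 20% DMSO/saline and plated in duplicate, up to 20 μg/mL. Inoculum in cation-adjusted Mueller–Hinton broth, pH 7.3, set by OD630 to 5 × 10^5 CFU/mL. Incubated 16–20 h at 35 °C; 530 nm read before and after. IC50 is 50% growth inhibition; MIC is no detectable growth. MBC from clear wells subcultured on agar. Ciprofloxacin control.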

[2] = tested on: P. berghei (sensitive strain); test: blood-schizontocidal activity against P. berghei infection in mice; format: in vivo, Plasmodium berghei; details: Swiss mice
Procedure, shortened: (§2)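 Swiss mice of either sex (about 15–20 g, same age), six per group, inoculated intraperitoneally on day 0 with 1 × 10^7 infected erythrocytes from a donor mouse. Oral test compound at 100, 50, 25 or 10 mg/kg, CQ diphosphate (10 mg/kg/day × 4) or vehicle started 4 h later, on D0 to D+3. Giemsa tail-blood smears on D+4 and D+7. Curative: parasites eliminated, no relapse, all mice surviving to D+60.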

A. fumigatus ATCC 90906 = test: in vitro antifungal activity; format: cell-based, Aspergillus fumigatus; details: Aspergillus fumigatus; for IC50: ATCC90906, read-out: A. fumigatus IC50; for MFC: ATCC90906, read-out: A. fumigatus MFC; for MIC: ATCC90906, read-out: A. fumigatus MIC
Procedure, shortened: (§3)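 Modified NCCLS broth method in Sabouraud dextrose. Inoculum set by OD630 to 1.5 × 10^3 CFU/mL. Test compound serially diluted in 20% DMSO/saline, duplicate wells, up to 20 μg/mL. Incubated 70–74 h at 35 °C; 530 nm read before and after. IC50 is 50% growth inhibition; MIC is no detectable growth. MFC from clear wells subcultured on agar. Amphotericin B control.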

P. falciparum (W2) = test: in vitro antimalarial activity, plasmodial LDH; format: cell-based, Plasmodium falciparum; details: for IC50: Plasmodium falciparum, W2, 72 h, read-out: P. falciparum (W2) IC50, CQ-resistant W2 strain, 72 h
Procedure, shortened: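 P. falciparum-infected erythrocytes (2% parasitemia, 2% hematocrit) in RPMI 1640 with 10% human serum and 60 μg/mL amikacin. Exposed to test compound dilutions for 72 h at 37 °C under 90% N2/5% O2/5% CO2. LDH measured with Malstat reagent (30 min, room temperature), then NBT/PES for 1 h in the dark, stopped with 5% acetic acid, read at 650 nm. IC50 from dose-response curves.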

C. albicans ATCC90028 = test: in vitro antifungal activity; format: cell-based, Candida albicans; details: Candida albicans; for IC50: ATCC90028, read-out: C. albicans IC50; for MFC: ATCC90028, read-out: C. albicans MFC; for MIC: ATCC90028, read-out: C. albicans MIC
Procedure, shortened: as §3

C. neoformans ATCC90113 = test: in vitro antifungal activity; format: cell-based, Cryptococcus neoformans; details: Cryptococcus neoformans; for IC50: ATCC90113, read-out: C. neoformans IC50; for MFC: ATCC90113, read-out: C. neoformans MFC; for MIC: ATCC90113, read-out: C. neoformans MIC
Procedure, shortened: as §3

[3] = tested on: M. intracellulare (ATCC23068); test: in vitro antibacterial activity, modified alamarBlue procedure; format: cell-based, Mycobacterium intracellulare; details: Mycobacterium intracellulare; for IC50: ATCC23068, read-out: IC50 (concentration that affords 50% growth inhibition), M. intracellulare; for MBC: ATCC23068, read-out: MBC (minimum bactericidal concentration), M. intracellulare; for MIC: ATCC23068, read-out: MIC, M. intracellulare
Procedure, shortened: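 Modified alamarBlue microplate method. Test compound serially diluted in 20% DMSO/saline, duplicate wells, up to 20 μg/mL. Inoculum 2.0 × 10^6 CFU/mL in Middlebrook 7H9 with OADC, pH 7.3, containing 5% alamarBlue. Incubated 70–74 h at 37 °C, 10% CO2; fluorescence 544ex/590em read before and after. MIC: no blue-to-pink change. MBC by subculturing blue wells on agar. Ciprofloxacin control.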

[4] = tested on: L. donovani promastigotes; test: in vitro antileishmanial activity, alamarBlue assay; format: cell-based, Leishmania donovani; details: Leishmania donovani, 48 h; for IC50: read-out: L. donovani IC50, promastigotes, 48 h; for IC90: read-out: L. donovani IC90, promastigotes, 48 h
SA (ATCC29213) = test: in vitro antibacterial activity; format: cell-based; details: Staphylococcus aureus; for IC50: ATCC29213, read-out: IC50 (concentration that affords 50% growth inhibition), SA; for MBC: ATCC29213, read-out: MBC (minimum bactericidal concentration), SA; for MIC: ATCC29213, read-out: MIC, SA
Procedure, shortened: as §1

[5] = tested on: multidrug-resistant P. yoelii nigeriensis; test: blood-schizontocidal activity against P. yoelii nigeriensis infection in mice; format: in vivo, Plasmodium yoelii nigeriensis; details: Swiss mice
Procedure, shortened: as §2

CCCCCOc1c(OC)cc(NC(C)CCCN)c2nc(C(C)(C)C)ccc12 (stereo not shown) [compound 46, N^4-(2-tert-Butyl-6-methoxy-5-(pentyloxy)quinolin-8-yl)pentane-1,4-diamine]
IC50 (P. falciparum (D6)): 0.02 µg/mL (≈ 0.0498 µM)
cytotoxicity CTX [1]: NC (NC, not cytotoxic up to 4760 ng/mL (4.76 μg/mL))
MIC (MRSA (ATCC33591)): > 20 µg/mL
P. berghei blood-schizontocidal activity (mice cured/treated) ([2]; 10 mg/kg/day × 4, oral): active (4/6)
P. berghei blood-schizontocidal activity (mice cured/treated) ([2]; 25 mg/kg/day × 4, oral): curative (6/6)
P. berghei blood-schizontocidal activity (mice cured/treated) ([2]; 50 mg/kg/day × 4, oral): curative (6/6)
P. berghei blood-schizontocidal activity (mice cured/treated) ([2]; 100 mg/kg/day × 4, oral): curative (6/6)
IC50 (A. fumigatus ATCC 90906): > 20 µg/mL
MFC (A. fumigatus ATCC 90906): > 20 µg/mL
MIC (A. fumigatus ATCC 90906): > 20 µg/mL
IC50 (P. falciparum (W2)): 0.022 µg/mL (≈ 0.0548 µM)
IC50 (C. albicans ATCC90028): > 20 µg/mL
MFC (C. albicans ATCC90028): > 20 µg/mL
MIC (C. albicans ATCC90028): > 20 µg/mL
IC50 (C. neoformans ATCC90113): > 20 µg/mL
MFC (C. neoformans ATCC90113): > 20 µg/mL
MIC (C. neoformans ATCC90113): > 20 µg/mL
IC50 [3]: > 20 µg/mL
MBC [3]: > 20 µg/mL
MIC [3]: > 20 µg/mL
IC50 [4]: 32 µg/mL (≈ 79.7 µM)
IC90 [4]: > 40 µg/mL
IC50 (SA (ATCC29213)): 9.04 µg/mL (≈ 22.5 µM)
MBC (SA (ATCC29213)): > 20 µg/mL
MIC (SA (ATCC29213)): > 20 µg/mL
P. yoelii nigeriensis blood-schizontocidal activity (mice cured/treated) ([5]; 25 mg/kg/day × 4, oral): active (4/6)
P. yoelii nigeriensis blood-schizontocidal activity (mice cured/treated) ([5]; 50 mg/kg/day × 4, oral): curative (6/6)
P. yoelii nigeriensis blood-schizontocidal activity (mice cured/treated) ([5]; 100 mg/kg/day × 4, oral): cured 100% mice; also recorded: curative (6/6)

CCCCCCOc1c(OC)cc(NC(C)CCCN)c2nc(C(C)(C)C)ccc12 (stereo not shown) [compound 47, N^4-(2-tert-Butyl-5-(hexyloxy)-6-methoxyquinolin-8-yl)pentane-1,4-diamine]
IC50 (P. falciparum (D6)): 0.042 µg/mL (≈ 0.101 µM)
cytotoxicity CTX [1]: NC (NC, not cytotoxic up to 4760 ng/mL (4.76 μg/mL))
MIC (MRSA (ATCC33591)): 5 µg/mL (≈ 12 µM)
P. berghei blood-schizontocidal activity (mice cured/treated) ([2]; 10 mg/kg/day × 4, oral): active (5/6)
P. berghei blood-schizontocidal activity (mice cured/treated) ([2]; 25 mg/kg/day × 4, oral): curative (6/6)
P. berghei blood-schizontocidal activity (mice cured/treated) ([2]; 50 mg/kg/day × 4, oral): curative (6/6)
P. berghei blood-schizontocidal activity (mice cured/treated) ([2]; 100 mg/kg/day × 4, oral): curative (6/6)
IC50 (A. fumigatus ATCC 90906): > 20 µg/mL
MFC (A. fumigatus ATCC 90906): > 20 µg/mL
MIC (A. fumigatus ATCC 90906): > 20 µg/mL
P. falciparum (W2) IC50 (P. falciparum (W2); CQ-resistant W2 strain, 72 h): 0.04 µg/mL
IC50 (P. falciparum (W2)): 0.042 µg/mL (≈ 0.101 µM)
IC50 (C. albicans ATCC90028): 15.4 µg/mL (≈ 37.2 µM)
MFC (C. albicans ATCC90028): 20 µg/mL (≈ 48.1 µM)
MIC (C. albicans ATCC90028): 20 µg/mL (≈ 48.1 µM)
IC50 (C. neoformans ATCC90113): 2.97 µg/mL (≈ 7.15 µM)
MFC (C. neoformans ATCC90113): 5 µg/mL (≈ 12 µM)
MIC (C. neoformans ATCC90113): 5 µg/mL (≈ 12 µM)
IC50 [3]: 6.3 µg/mL (≈ 15.2 µM)
MBC [3]: 10 µg/mL (≈ 24.1 µM)
MIC [3]: 10 µg/mL (≈ 24.1 µM)
IC50 [4]: 4.6 µg/mL (≈ 11.1 µM)
IC90 [4]: > 40 µg/mL
IC50 (SA (ATCC29213)): 2.77 µg/mL (≈ 6.66 µM)
MBC (SA (ATCC29213)): 5 µg/mL (≈ 12 µM)
MIC (SA (ATCC29213)): 5 µg/mL (≈ 12 µM)
P. yoelii nigeriensis blood-schizontocidal activity (mice cured/treated) ([5]; 25 mg/kg/day × 4, oral): inactive (0/6)
P. yoelii nigeriensis blood-schizontocidal activity (mice cured/treated) ([5]; 50 mg/kg/day × 4, oral): cured 100% mice; also recorded: curative (6/6)
P. yoelii nigeriensis blood-schizontocidal activity (mice cured/treated) ([5]; 100 mg/kg/day × 4, oral): curative (6/6)

CCCCCCCCOc1c(OC)cc(NC(C)CCCN)c2nc(C(C)(C)C)ccc12 (stereo not shown) [compound 49, N^4-(2-tert-Butyl-6-methoxy-5-(octyloxy)quinolin-8-yl)pentane-1,4-diamine]
IC50 (P. falciparum (D6)): 0.053 µg/mL (≈ 0.119 µM)
cytotoxicity CTX [1]: NC (NC, not cytotoxic up to 4760 ng/mL (4.76 μg/mL))
MIC (MRSA (ATCC33591)): 5 µg/mL (≈ 11.3 µM)
P. berghei blood-schizontocidal activity (mice cured/treated) ([2]; 10 mg/kg/day × 4, oral): active (4/6)
P. berghei blood-schizontocidal activity (mice cured/treated) ([2]; 25 mg/kg/day × 4, oral): curative (6/6)
P. berghei blood-schizontocidal activity (mice cured/treated) ([2]; 50 mg/kg/day × 4, oral): curative (6/6)
P. berghei blood-schizontocidal activity (mice cured/treated) ([2]; 100 mg/kg/day × 4, oral): curative (6/6)
IC50 (A. fumigatus ATCC 90906): > 20 µg/mL
MFC (A. fumigatus ATCC 90906): > 20 µg/mL
MIC (A. fumigatus ATCC 90906): > 20 µg/mL
IC50 (P. falciparum (W2)): 0.04 µg/mL (≈ 0.0902 µM)
IC50 (C. albicans ATCC90028): 7.44 µg/mL (≈ 16.8 µM)
MFC (C. albicans ATCC90028): 10 µg/mL (≈ 22.5 µM)
MIC (C. albicans ATCC90028): 10 µg/mL (≈ 22.5 µM)
IC50 (C. neoformans ATCC90113): 2.15 µg/mL (≈ 4.85 µM)
MFC (C. neoformans ATCC90113): 5 µg/mL (≈ 11.3 µM)
MIC (C. neoformans ATCC90113): 5 µg/mL (≈ 11.3 µM)
IC50 [3]: 7.43 µg/mL (≈ 16.7 µM)
MBC [3]: 20 µg/mL (≈ 45.1 µM)
MIC [3]: 10 µg/mL (≈ 22.5 µM)
IC50 [4]: 5.2 µg/mL (≈ 11.7 µM)
IC90 [4]: > 40 µg/mL
IC50 (SA (ATCC29213)): 3.4 µg/mL (≈ 7.66 µM)
MBC (SA (ATCC29213)): 10 µg/mL (≈ 22.5 µM)
MIC (SA (ATCC29213)): 5 µg/mL (≈ 11.3 µM)
P. yoelii nigeriensis blood-schizontocidal activity (mice cured/treated) ([5]; 25 mg/kg/day × 4, oral): inactive (0/6)
P. yoelii nigeriensis blood-schizontocidal activity (mice cured/treated) ([5]; 50 mg/kg/day × 4, oral): active (3/6)
P. yoelii nigeriensis blood-schizontocidal activity (mice cured/treated) ([5]; 100 mg/kg/day × 4, oral): active (4/6)
